From ChEMBL document CHEMBL4017468, “Synthesis and biological evaluation of pyrimidine derivatives with diverse azabicyclic ether/amine as novel GPR119 agonist” (Bioorg Med Chem Lett, 2017)

What follows are molecules tested against T1, Glucose-dependent insulinotropic receptor (Homo sapiens) (UniProt Q8TDV5) (assay: Agonist activity at human GPR119 expressed in HEK293 cells assessed as increase in cAMP stimulation measured after 60 mins by TR-FRET assay relative to oleoylethanolamide).
T1 sequence (whole entry): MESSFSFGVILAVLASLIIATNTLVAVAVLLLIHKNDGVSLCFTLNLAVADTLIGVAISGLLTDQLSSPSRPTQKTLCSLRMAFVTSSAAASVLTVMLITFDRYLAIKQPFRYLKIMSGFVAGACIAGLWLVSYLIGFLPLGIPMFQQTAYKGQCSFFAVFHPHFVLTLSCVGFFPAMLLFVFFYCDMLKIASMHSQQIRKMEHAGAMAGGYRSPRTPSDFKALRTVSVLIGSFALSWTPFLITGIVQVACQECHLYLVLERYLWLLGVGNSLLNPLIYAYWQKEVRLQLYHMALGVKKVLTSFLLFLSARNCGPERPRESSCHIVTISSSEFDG
Type: functional, cell-based
How it was run: (§1)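 HEK293 cells seeded at 4×10^3 cells/well, grown 24 h, then transiently transfected with a GPR119 expression plasmid using Lipofectamine/Plus. After 24 h, compounds were added in KRBH buffer with 0.1% BSA and 500 μM IBMX for 60 min at 37 °C. Cells were lysed 10 min at room temperature (50 mM phosphate, 1 M KF, 1.25% Triton X-100, pH 7.0). cAMP was read by HTRF. EC50 was taken as the concentration giving 50% of OEA-stimulated cAMP, and %max as the response relative to maximal OEA effect.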

SMILES | %max [%]
CC(C)(C)OC(=O)N1CC2CC(Nc3ncnc(Nc4ccc(S(C)(=O)=O)cc4F)c3[N+](=O)[O-])C1C2 (stereo in doubt; 27e) [listing 1 of 2 here] | 76.7
CC(C)(C)OC(=O)N1CC2CC1CC2Nc1ncnc(Nc2ccc(S(C)(=O)=O)cc2)c1[N+](=O)[O-] (stereo in doubt; 27l) [listing 1 of 2 here] | 25.1
CC(C)(C)OC(=O)N1CC2CCC1CC2Nc1ncnc(Nc2ccc(S(C)(=O)=O)cc2F)c1[N+](=O)[O-] (stereo in doubt; 27s) [listing 1 of 2 here] | 63.2
CC(C)(C)OC(=O)N1CC2CC1CC2Nc1ncnc(Nc2ccc(S(C)(=O)=O)cc2)c1[N+](=O)[O-] (stereo in doubt; 27j) [listing 1 of 2 here] | 94.3
CC(C)(C)OC(=O)N1CC2CC(Nc3ncnc(Nc4ccc(S(C)(=O)=O)cc4F)c3[N+](=O)[O-])C1C2 (stereo in doubt; 27g) [listing 1 of 2 here] | 63.4
CC(C)(C)OC(=O)N1CC2CC1CC2Oc1ncnc(Nc2ccc(S(C)(=O)=O)cc2F)c1[N+](=O)[O-] (stereo unspecified) | 86.7
CC(C)(C)OC(=O)N1CC2CC1CC2Nc1ncnc(Nc2ccc(S(C)(=O)=O)cc2F)c1[N+](=O)[O-] (stereo in doubt; 27k) [listing 1 of 2 here] | 34.8
CC(C)(C)OC(=O)N1CC2CCC1CC2Oc1ncnc(Nc2ccc(S(C)(=O)=O)cc2)c1[N+](=O)[O-] (stereo in doubt; 27p) [listing 1 of 2 here] | 44.7
CC(C)(C)OC(=O)N1CC2CCC1CC2Nc1ncnc(Nc2ccc(S(C)(=O)=O)cc2F)c1[N+](=O)[O-] (stereo in doubt; 27q) [listing 1 of 2 here] | 104
CC(C)(C)OC(=O)N1CC2CCC1CC2Nc1ncnc(Nc2ccc(S(C)(=O)=O)cc2)c1[N+](=O)[O-] (stereo in doubt; 27r) [listing 1 of 2 here] | 78.9
CCCCCCCC/C=C\CCCCCCCC(=O)NCCO | 100
CC(C)(C)OC(=O)N1CC2CC(Oc3ncnc(Nc4ccc(S(C)(=O)=O)cc4)c3[N+](=O)[O-])C1C2 (stereo unspecified) | 58.4
CC(C)(C)OC(=O)N1CC2CC(Oc3ncnc(Nc4ccc(S(C)(=O)=O)cc4F)c3[N+](=O)[O-])C1C2 (stereo unspecified) | 52.6

The next lines start with the values.

%max [%] | SMILES
71.9 | CC(C)(C)OC(=O)N1CC2CCC1CC2Oc1ncnc(Nc2ccc(S(C)(=O)=O)cc2)c1[N+](=O)[O-] (stereo in doubt; 27n) [listing 1 of 2 here]
32.9 | CC(C)(C)OC(=O)N1CC2CCC1CC2Oc1ncnc(Nc2ccc(S(C)(=O)=O)cc2F)c1[N+](=O)[O-] (stereo unspecified)
21.6 | CC(C)(C)OC(=O)N1CC2CC(Nc3ncnc(Nc4ccc(S(C)(=O)=O)cc4)c3[N+](=O)[O-])C1C2 (stereo in doubt; 27h) [listing 1 of 2 here]
101 | CC(C)(C)OC(=O)N1CC2CC1CC2Oc1ncnc(Nc2ccc(S(C)(=O)=O)cc2)c1[N+](=O)[O-] (stereo unspecified)
58.1 | CC(C)(C)OC(=O)N1CC2CCC1CC2Nc1ncnc(Nc2ccc(S(C)(=O)=O)cc2)c1[N+](=O)[O-] (stereo in doubt; 27t) [listing 1 of 2 here]
38.9 | CC(C)(C)OC(=O)N1CC2CC(Nc3ncnc(Nc4ccc(S(C)(=O)=O)cc4)c3[N+](=O)[O-])C1C2 (stereo in doubt; 27f) [listing 1 of 2 here]
97 | CC(C)(C)OC(=O)N1CC2CC1CC2Nc1ncnc(Nc2ccc(S(C)(=O)=O)cc2F)c1[N+](=O)[O-] (stereo in doubt; 27i) [listing 1 of 2 here]
112 | CC(C)(C)OC(=O)N1C[C@@H]2CC[C@@H]1C[C@@H]2Oc1ncnc(Nc2ccc(S(C)(=O)=O)cc2F)c1[N+](=O)[O-] (relative stereo)

These molecules were tested against T2, Glucose-dependent insulinotropic receptor (Homo sapiens, UniProt Q8TDV5) (assay: Agonist activity at human GPR119 expressed in HEK293 cells assessed as increase in cAMP stimulation measured after 60 mins by TR-FRET assay).
T2 sequence (Q8TDV5 whole entry): T1 sequence (whole entry)
Type: functional, cell-based
How it was run: as §1

SMILES | EC50 [µM]
CC(C)(C)OC(=O)N1CC2CCC1CC2Nc1ncnc(Nc2ccc(S(C)(=O)=O)cc2F)c1[N+](=O)[O-] (stereo in doubt; 27q) [listing 2 of 2 here] | 0.0018
CC(C)(C)OC(=O)N1CC2CCC1CC2Nc1ncnc(Nc2ccc(S(C)(=O)=O)cc2)c1[N+](=O)[O-] (stereo in doubt; 27t) [listing 2 of 2 here] | 0.0064
CC(C)(C)OC(=O)N1CC2CC(Nc3ncnc(Nc4ccc(S(C)(=O)=O)cc4F)c3[N+](=O)[O-])C1C2 (stereo in doubt; 27g) [listing 2 of 2 here] | 0.236
CC(C)(C)OC(=O)N1CC2CCC1CC2Oc1ncnc(Nc2ccc(S(C)(=O)=O)cc2)c1[N+](=O)[O-] (stereo in doubt; 27n) [listing 2 of 2 here] | 0.0031
CC(C)(C)OC(=O)N1CC2CC1CC2Oc1ncnc(Nc2ccc(S(C)(=O)=O)cc2F)c1[N+](=O)[O-] (stereo unspecified) | 0.0056
CC(C)(C)OC(=O)N1CC2CCC1CC2Nc1ncnc(Nc2ccc(S(C)(=O)=O)cc2F)c1[N+](=O)[O-] (stereo in doubt; 27s) [listing 2 of 2 here] | 0.0053
CC(C)(C)OC(=O)N1CC2CCC1CC2Oc1ncnc(Nc2ccc(S(C)(=O)=O)cc2)c1[N+](=O)[O-] (stereo in doubt; 27p) [listing 2 of 2 here] | > 10
CC(C)(C)OC(=O)N1CC2CC1CC2Nc1ncnc(Nc2ccc(S(C)(=O)=O)cc2F)c1[N+](=O)[O-] (stereo in doubt; 27i) [listing 2 of 2 here] | 0.0049
CC(C)(C)OC(=O)N1CC2CC(Oc3ncnc(Nc4ccc(S(C)(=O)=O)cc4)c3[N+](=O)[O-])C1C2 (stereo unspecified) | 0.315
CC(C)(C)OC(=O)N1CC2CC(Nc3ncnc(Nc4ccc(S(C)(=O)=O)cc4)c3[N+](=O)[O-])C1C2 (stereo in doubt; 27f) [listing 2 of 2 here] | > 1
CC(C)(C)OC(=O)N1CC2CCC1CC2Nc1ncnc(Nc2ccc(S(C)(=O)=O)cc2)c1[N+](=O)[O-] (stereo in doubt; 27r) [listing 2 of 2 here] | 0.0056
CC(C)(C)OC(=O)N1CC2CC(Nc3ncnc(Nc4ccc(S(C)(=O)=O)cc4F)c3[N+](=O)[O-])C1C2 (stereo in doubt; 27e) [listing 2 of 2 here] | 0.053
CC(C)(C)OC(=O)N1CC2CC(Oc3ncnc(Nc4ccc(S(C)(=O)=O)cc4F)c3[N+](=O)[O-])C1C2 (stereo unspecified) | 0.0777

Second part, the molecule after the results:

EC50 [µM] | SMILES
> 10 | CC(C)(C)OC(=O)N1CC2CC1CC2Nc1ncnc(Nc2ccc(S(C)(=O)=O)cc2F)c1[N+](=O)[O-] (stereo in doubt; 27k) [listing 2 of 2 here]
0.0482 | CC(C)(C)OC(=O)N1CC2CC1CC2Nc1ncnc(Nc2ccc(S(C)(=O)=O)cc2)c1[N+](=O)[O-] (stereo in doubt; 27j) [listing 2 of 2 here]
> 10 | CC(C)(C)OC(=O)N1CC2CCC1CC2Oc1ncnc(Nc2ccc(S(C)(=O)=O)cc2F)c1[N+](=O)[O-] (stereo unspecified)
> 10 | CC(C)(C)OC(=O)N1CC2CC1CC2Nc1ncnc(Nc2ccc(S(C)(=O)=O)cc2)c1[N+](=O)[O-] (stereo in doubt; 27l) [listing 2 of 2 here]
0.11 | CC(C)(C)OC(=O)N1CC2CC1CC2Oc1ncnc(Nc2ccc(S(C)(=O)=O)cc2)c1[N+](=O)[O-] (stereo unspecified)
> 10 | CC(C)(C)OC(=O)N1CC2CC(Nc3ncnc(Nc4ccc(S(C)(=O)=O)cc4)c3[N+](=O)[O-])C1C2 (stereo in doubt; 27h) [listing 2 of 2 here]
0.0012 | CC(C)(C)OC(=O)N1C[C@@H]2CC[C@@H]1C[C@@H]2Oc1ncnc(Nc2ccc(S(C)(=O)=O)cc2F)c1[N+](=O)[O-] (relative stereo)
